Reference: ChEMBL document CHEMBL5247578, “Effective synthesis of benzimidazoles-imidazo[1,2-a]pyrazine conjugates: A comparative study of mono-and bis-benzimidazoles for antitumor activity” (Eur J Med Chem, 2019)

Tests used:
Format in all cases: functional
U-251 = test: Antiproliferative activity against human U-251 cells assessed as cell growth inhibition at 10 uM incubated for 48 hrs by sulforhodamine B assay relative to control
Outline: (§1)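 NCI-60 single-dose screen at 10^-5 M. Cells grown in RPMI 1640 with 5% FBS and 2 mM L-glutamine, plated at 5,000–40,000 cells/well, and preincubated 24 h. Drug (DMSO stock) added and incubated 48 h at 37 °C, 5% CO2. Adherent cells fixed with cold TCA, stained with 0.4% SRB in 1% acetic acid, dye solubilized in 10 mM trizma base, A515 read. Percent growth taken against time-zero and untreated control.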

SF-295 = test: Antiproliferative activity against human SF-295 cells assessed as cell growth inhibition at 10 uM incubated for 48 hrs by sulforhodamine B assay relative to control; outline: as §1
ACHN = test: Antiproliferative activity against human ACHN cells assessed as cell growth inhibition at 10 uM incubated for 48 hrs by sulforhodamine B assay relative to control
Outline: (§2)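 Single-dose NCI-60 prescreen at 10^-5 M. Cells in RPMI 1640 with 5% FBS and 2 mM L-glutamine, seeded 5,000–40,000 cells/well with 24 h preincubation, then drug exposure for 48 h at 37 °C under 5% CO2. Growth read by SRB staining of TCA-fixed cells at 515 nm against time-zero and untreated controls. Negative growth values denote cell kill.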

UACC-62 = test: Antiproliferative activity against human UACC-62 cells assessed as cell growth inhibition at 10 uM incubated for 48 hrs by sulforhodamine B assay relative to control; outline: as §1
IGROV-1 = test: Antiproliferative activity against human IGROV-1 cells assessed as cell growth inhibition at 10 uM incubated for 48 hrs by sulforhodamine B assay relative to control; outline: as §1
SK-MEL-5 = test: Antiproliferative activity against human SK-MEL-5 cells assessed as cell growth inhibition at 10 uM incubated for 48 hrs by sulforhodamine B assay relative to control; outline: as §1
HL-60 = test: Antiproliferative activity against human HL-60 cells assessed as cell growth inhibition at 10 uM incubated for 48 hrs by sulforhodamine B assay relative to control
Outline: (§3)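 NCI-60 one-dose prescreen at 10^-5 M. Cells grown in RPMI 1640 with 5% FBS and 2 mM glutamine, preincubated 24 h, then exposed 48 h at 37 °C. Adherent lines TCA-fixed, SRB-stained, A515 read. Growth percent relative to time-zero and control; negative values mean cell kill.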

Hs-578T = test: Antiproliferative activity against human Hs-578T cells assessed as cell growth inhibition at 10 uM incubated for 48 hrs by sulforhodamine B assay relative to control; outline: as §1
MDA-MB-231 = test: Antiproliferative activity against human MDA-MB-231 cells assessed as cell growth inhibition at 10 uM incubated for 48 hrs by sulforhodamine B assay relative to control; outline: as §1
MOLT-4 = test: Antiproliferative activity against human MOLT-4 cells assessed as cell growth inhibition at 10 uM incubated for 48 hrs by sulforhodamine B assay relative to control; outline: as §1
SK-OV-3 = test: Antiproliferative activity against human SK-OV-3 cells assessed as cell growth inhibition at 10 uM incubated for 48 hrs by sulforhodamine B assay relative to control; outline: as §1
DU-145 = test: Antiproliferative activity against human DU-145 cells assessed as cell growth inhibition at 10 uM incubated for 48 hrs by sulforhodamine B assay relative to control; outline: as §3
EKVX = test: Antiproliferative activity against human EKVX cells assessed as cell growth inhibition at 10 uM incubated for 48 hrs by sulforhodamine B assay relative to control; outline: as §3
OVCAR-3 = test: Antiproliferative activity against human OVCAR-3 cells assessed as cell growth inhibition at 10 uM incubated for 48 hrs by sulforhodamine B assay relative to control; outline: as §1
BT-549 = test: Antiproliferative activity against human BT-549 cells assessed as cell growth inhibition at 10 uM incubated for 48 hrs by sulforhodamine B assay relative to control; outline: as §2
SR = test: Antiproliferative activity against human SR cells assessed as cell growth inhibition at 10 uM incubated for 48 hrs by sulforhodamine B assay relative to control; outline: as §1
SK-MEL-28 = test: Antiproliferative activity against human SK-MEL-28 cells assessed as cell growth inhibition at 10 uM incubated for 48 hrs by sulforhodamine B assay relative to control; outline: as §1
T47D = test: Antiproliferative activity against human T47D cells assessed as cell growth inhibition at 10 uM incubated for 48 hrs by sulforhodamine B assay relative to control; outline: as §1
SF-268 = test: Antiproliferative activity against human SF-268 cells assessed as cell growth inhibition at 10 uM incubated for 48 hrs by sulforhodamine B assay relative to control; outline: as §1
K562 = test: Antiproliferative activity against human K562 cells assessed as cell growth inhibition at 10 uM incubated for 48 hrs by sulforhodamine B assay relative to control; outline: as §1
UACC-257 = test: Antiproliferative activity against human UACC-257 cells assessed as cell growth inhibition at 10 uM incubated for 48 hrs by sulforhodamine B assay relative to control; outline: as §1
MDA-MB-468 = test: Antiproliferative activity against human MDA-MB-468 cells assessed as cell growth inhibition at 10 uM incubated for 48 hrs by sulforhodamine B assay relative to control; outline: as §1
OVCAR-4 = test: Antiproliferative activity against human OVCAR-4 cells assessed as cell growth inhibition at 10 uM incubated for 48 hrs by sulforhodamine B assay relative to control; outline: as §1
SNB-19 = test: Antiproliferative activity against human SNB-19 cells assessed as cell growth inhibition at 10 uM incubated for 48 hrs by sulforhodamine B assay relative to control; outline: as §1
HOP-62 = test: Antiproliferative activity against human HOP-62 cells assessed as cell growth inhibition at 10 uM incubated for 48 hrs by sulforhodamine B assay relative to control; outline: as §3
TK-10 = test: Antiproliferative activity against human TK-10 cells assessed as cell growth inhibition at 10 uM incubated for 48 hrs by sulforhodamine B assay relative to control; outline: as §1
CAKI-1 = test: Antiproliferative activity against human CAKI-1 cells assessed as cell growth inhibition at 10 uM incubated for 48 hrs by sulforhodamine B assay relative to control; outline: as §2

SMILES	inhibition at 10 µM (U-251)	inhibition at 10 µM (SF-295)	inhibition at 10 µM (ACHN)	inhibition at 10 µM (UACC-62)	inhibition at 10 µM (IGROV-1)	inhibition at 10 µM (SK-MEL-5)	inhibition at 10 µM (HL-60)	inhibition at 10 µM (Hs-578T)	inhibition at 10 µM (MDA-MB-231)	inhibition at 10 µM (MOLT-4)	inhibition at 10 µM (DU-145)	inhibition at 10 µM (EKVX)	inhibition at 10 µM (OVCAR-3)	inhibition at 10 µM (BT-549)	inhibition at 10 µM (SR)	inhibition at 10 µM (T47D)	inhibition at 10 µM (SF-268)	inhibition at 10 µM (K562)	inhibition at 10 µM (OVCAR-4)	inhibition at 10 µM (SNB-19)	also measured
Brc1ccc(-c2cn3ccnc3c(-c3ccc4ncn(C5CCCCC5)c4c3)n2)cc1	23.7%	41.3%	21.4%	46.9%	9.4%	23.6%	23.2%	24.5%	22.8%	20.4%	5.66%	16.2%	26.3%	35.1%	60.6%	55%	15.5%	59%	10.5%	18.3%	inhibition at 10 µM (SK-OV-3): 6.44%; inhibition at 10 µM (SK-MEL-28): 28.3%; inhibition at 10 µM (UACC-257): 7.3%; inhibition at 10 µM (MDA-MB-468): 33.7%
O=Cc1ccc(-c2cn3ccnc3c(-c3ccc4ncn(Cc5ccccc5)c4c3)n2)cc1	32%	23.1%	11.6%	37.1%	21.3%	56.5%	16.5%	45.5%	51.2%	58.7%	24.3%	20.9%	23.7%	33.8%	47.5%	98%	27.1%		16.9%	14.4%	inhibition at 10 µM (HOP-62): 23.8%; inhibition at 10 µM (SK-OV-3): 5.11%; inhibition at 10 µM (TK-10): 0.75%; inhibition at 10 µM (SK-MEL-28): 7.54%; inhibition at 10 µM (CAKI-1): 36.5%
COc1ccccc1-c1cn2ccnc2c(-c2ccc3ncn(C4CCCCC4)c3c2)n1	21%	9.76%	4.48%	25.1%		8.94%	14.6%	15.8%	15.9%	22.4%		13.3%	6.57%		26.3%	36.6%	8.04%	22.6%	13.2%	11.1%	inhibition at 10 µM (SK-OV-3): 10.6%; inhibition at 10 µM (MDA-MB-468): 14.6%
O=Cc1ccc(-c2cn3ccnc3c(-c3ccc4ncn(C5CCCCC5)c4c3)n2)cc1	32%	23.1%	11.6%	37.1%	21.3%	56.5%	16.5%	45.5%	51.2%	58.7%	24.3%	20.9%	23.7%	33.8%	47.5%	98%	27.1%		16.9%	14.4%	inhibition at 10 µM (HOP-62): 23.8%; inhibition at 10 µM (SK-OV-3): 5.11%; inhibition at 10 µM (TK-10): 0.75%; inhibition at 10 µM (SK-MEL-28): 7.54%; inhibition at 10 µM (CAKI-1): 36.5%
Clc1ccc(-c2cn3ccnc3c(-c3ccc4ncn(C5CCCCC5)c4c3)n2)cc1	11.3%	14.5%	5.45%	30.5%	7.84%	12.4%	15.6%	6.35%	15.3%	8.87%		13.1%	10.8%	23.8%	18.5%	27.6%	4.83%	44.5%	4.57%	15.8%	inhibition at 10 µM (SK-OV-3): 6.14%; inhibition at 10 µM (SK-MEL-28): 12.1%; inhibition at 10 µM (UACC-257): 5.44%; inhibition at 10 µM (MDA-MB-468): 10.6%
Brc1cn2ccnc2c(-c2ccc3ncn(C4CCCCC4)c3c2)n1	1.5%		11.5%	19.8%	6.6%	13.4%	18%	16.1%	24.2%	26.3%	6.2%	12%	15.8%	5.16%	26.8%	49.7%	17.1%	18%	9.15%	8.09%	inhibition at 10 µM (HOP-62): 21.7%; inhibition at 10 µM (TK-10): 5.55%; inhibition at 10 µM (MDA-MB-468): 44.4%
Fc1ccccc1-c1cn2ccnc2c(-c2ccc3ncn(C4CCCCC4)c3c2)n1	11.4%	10.4%	13.2%	38.2%		6.5%	9.3%	5.26%	21.3%	22.5%	0.96%	16%	0.17%	4.08%	16.3%	77.2%	6.04%	22.8%	4.51%	7.56%	inhibition at 10 µM (MDA-MB-468): 27.6%
Fc1ccc(-c2cn3ccnc3c(-c3ccc4ncn(C5CCCCC5)c4c3)n2)cc1	7.94%	7.93%	9.02%	31%		7.36%	2.03%	17.6%	15.8%	25.2%	1.17%	10.5%	7.88%	20.3%	20.4%	33.3%	10.7%	24.7%	5.73%	14.2%	inhibition at 10 µM (SK-MEL-28): 2.67%; inhibition at 10 µM (MDA-MB-468): 19.5%
c1ccc(Cn2cnc3ccc(-c4nc(-c5cccc6ccccc56)cn5ccnc45)cc32)cc1	5.53%	8.22%	12.3%	12.9%	11.3%	9.69%		5.98%	28.7%	22.3%		24.6%	1.44%		12.4%	73.8%	10.3%		7.88%	5.12%	inhibition at 10 µM (HOP-62): 14%; inhibition at 10 µM (CAKI-1): 27.1%
